Laboratory results reported in PubChem BioAssay.
Inconclusive results are not listed.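 Rule for the calls, unless noted: active = growth inhibition above 25% in both replicates, a cutoff set 3 SD above the mean; inconclusive = above 25% in only one replicate; inactive = the rest.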

How the values were obtained:
[1] = OD615 S. cerevisiae growth inhibition, permissive medium, pilot counter-assay, permissive growth control for S. cerevisiae lifespan shortening project (AID 705); settings: OD615, 24 h, at 10 µM, active compounds read high
How it was run: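 System: Engineered DeaD yeast | Buffer or medium: SC raffinose/galactose permissive medium | Incubation: Cells pre-grown 4 h, then 24 h compound exposure, 30 °C humidified | Measured by: Absorbance (optical density) at 615 nm | Read-out: Reduction in yeast growth (OD615)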

[2] = Restrictive medium S. cerevisiae growth inhibition, OD615, pilot screen of yeast lifespan reduction project, restrictive growth control (AID 706;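 active = growth inhibition above a set limit, 3 SD over mean compound inhibition, in both replicates, cut at about 43% in these data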;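 note: modified DeaD lifespan yeast strain shifted to restrictive glucose medium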); settings: OD615, 48 h, at 10 µM, active compounds read high
How it was run: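 Material: modified S. cerevisiae; Medium: glucose-based CSMM-D restrictive medium; Compound dosing: one concentration, 10 µM final, 0.25% DMSO; Incubation: 48 h compound exposure at 30 °C; Measured by: OD615.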

[3] = viability gain of MRP-1-high H69AR cells under doxorubicin, pilot screen, MRP-1 activator project, CellTiter-Glo, duplicate (AID 807;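 active = viability increase at or above a cutoff of the median across tested compounds plus 3 SD, cut at about 8.5% in these data, passing the limit was not always enough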;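 note: compound pretreatment 18-22 h then 72 h combined with doxorubicin; 0% = doxorubicin alone and 100% = vehicle without doxorubicin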); settings: H69AR viability with doxorubicin, CellTiter-Glo luminescence; at 10 µM; active compounds read high
[4] = growth suppression of beta-catenin knockout HCT116, pilot screen, human colon tumor cells (AID 823;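 active = cell viability at or below a set limit in both duplicate runs, the limit being the all-compound median minus 4 SD, cut at about 23% in these data, passing the limit was not always enough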;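 note: 0% = wells killed by 20 µM Hyamine and 100% = untreated DMSO cell wells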); settings: CellTiter-Glo, 60 h, at 10 µM, active compounds read low
[5] = growth suppression of PTEN-deleted HCT116, pilot screen, cell-based, HCT116 clonal line, CellTiter-Glo (AID 824;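 active = viability at or below 27.92% in each of two runs, the all-compound median minus 4 SD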;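 note: 0% = 20 µM Hyamine control and 100% = vehicle cell control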); settings: 60 h, at 10 µM, active compounds read low
[6] = inhibitors of the yeast RAM network, pilot screen, dse1pr::URA3 reporter, 5-FOA selection (AID 869;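 active = inhibition over a set limit, the all-compound mean plus 3 SD, in both replicate runs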;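 note: 0% = DMSO wells with no growth and 100% = 10 µM 1-NA-PP1 with full growth; RAM network block rescues cells from 5-FOA so hits raise OD615 growth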); settings: S. cerevisiae dse1pr::URA3 5-FOA growth, OD615, 2 d; at 10 µM; active compounds read high; strain carries analog-sensitive mutant Cbk1 kinase
[7] = RAM signaling pathway blockade in yeast – S. cerevisiae, Pdr1DBD-CYC8 efflux-inhibited sensitized strain, primary screen (AID 1298;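 active = RAM network inhibition above 8.4% in each of two replicates, 3 SD over the compound average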;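 note: 0% = DMSO untreated cells without growth and 100% = 10 µM 1-NA-PP1 full growth; higher means more yeast growth rescued from 5-FOA killing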); settings: S. cerevisiae cbk1-as DSE1-URA3 strain, 5-FOA growth OD615, 2 d; at 50 µM; active compounds read high

CCCCC(=O)Nc1nc2ccc3nc(C)sc3c2s1
inactive: growth inhibition [1] -25.8% | growth inhibition [2] -2.65% | viability increase [3] -0.78% | viability [4] 81.3% | viability [5] 87.2% | inhibition [6] 2.27% | RAM network inhibition [7] 0.32%

COc1cc(C(=O)Nc2ccc(S(=O)(=O)N3CCCCC3C)cc2)cc(OC)c1OC (stereo not drawn)
inactive: growth inhibition [1] -18.5% | growth inhibition [2] -16.6% | viability increase [3] -4.48% | viability [4] 69.9% | viability [5] 65.7% | inhibition [6] 1.7% | RAM network inhibition [7] 4.51%

Cc1nc2sc(C(c3ccco3)N3CCN(c4ccccc4)CC3)c(O)n2n1 (stereo not drawn)
inactive: growth inhibition [1] -2.19% | growth inhibition [2] -0.705% | viability increase [3] 3.13% | viability [4] 97.3% | viability [5] 101% | inhibition [6] 1.73% | RAM network inhibition [7] 3%

O=C(Cn1ncc2c(=O)oc3ccccc3c21)NCCN1CCN(c2ccccc2F)CC1
inactive: growth inhibition [1] 1.82% | growth inhibition [2] -16.2% | viability increase [3] -0.78% | viability [4] 92.8% | viability [5] 91.5% | inhibition [6] 0.705% | RAM network inhibition [7] 1.34%

C=CCNC(=O)C1CC(=O)N(c2ccc(C)cc2)C1 (stereo not drawn)
inactive: growth inhibition [1] -10.6% | growth inhibition [2] -4.72% | viability increase [3] -3.08% | viability [4] 93.9% | viability [5] 86.1% | inhibition [6] 0.995% | RAM network inhibition [7] 4.77%

CCSCCOC(=O)C1=C(C)NC(=O)NC1c1ccc2c(c1)OCO2 (stereo not drawn)
inactive: growth inhibition [1] 3.31% | growth inhibition [2] 3.72% | viability increase [3] -1.35% | viability [4] 94.3% | viability [5] 94.5% | inhibition [6] 2.05% | RAM network inhibition [7] 0.41%

Cc1cccc(OCCOCCSc2ncccn2)c1
inactive: growth inhibition [1] -8.47% | growth inhibition [2] 8.79% | viability increase [3] -1.63% | viability [4] 97.9% | viability [5] 94.8% | inhibition [6] 0.99% | RAM network inhibition [7] 6.33%

O=C1CCc2cc(S(=O)(=O)N3CCCC3C(=O)N3CCN(c4ccccc4)CC3)ccc2N1 (stereo not drawn)
inactive: growth inhibition [1] -10.3% | growth inhibition [2] -12.1% | viability increase [3] -3.91% | viability [4] 105% | viability [5] 85% | inhibition [6] 3.67% | RAM network inhibition [7] 4.76%

N=c1n(CCOc2ccccc2)c2ccccc2n1CCN1CCOCC1
inactive: growth inhibition [1] -1.46% | growth inhibition [2] 6.28% | viability increase [3] -3.52% | viability [4] 82.5% | viability [5] 85.8% | inhibition [6] 0.845% | RAM network inhibition [7] -0.47%

CC(=O)c1ccc(NC(=O)C2CCCN2S(=O)(=O)c2ccc(F)cc2)cc1 (stereo not drawn)
inactive: growth inhibition [1] -5.81% | growth inhibition [2] 0.06% | viability increase [3] 0.59% | viability [4] 98.5% | viability [5] 96.2% | inhibition [6] 2.9% | RAM network inhibition [7] 1.64%

O=C(Nc1ccc(Cl)cc1)C1CC2CCCC(C1)C2=O (stereo not drawn)
inactive: growth inhibition [1] -7.49% | growth inhibition [2] -3.51% | viability increase [3] 0.77% | viability [4] 97.2% | viability [5] 99.2% | inhibition [6] 0.77% | RAM network inhibition [7] 4.61%

COc1ccc(CCNc2oc(-c3ccc(C)cc3)nc2C#N)cc1OC
inactive: growth inhibition [1] -10.8% | growth inhibition [2] -13.3% | viability increase [3] -0.33% | viability [4] 95.8% | viability [5] 104% | inhibition [6] 0.67% | RAM network inhibition [7] -0.47%

COc1cc(C(=O)Nc2cc(C)c(OCC(=O)N3CCOCC3)c(C)c2)cc(OC)c1OC
inactive: growth inhibition [1] -2.29% | growth inhibition [2] 1.77% | viability increase [3] -2.98% | viability [4] 88.8% | viability [5] 90.4% | inhibition [6] 1.64% | RAM network inhibition [7] 4.86%

COc1ccc2occ(C(=O)c3ccc(N=C(C)N(C)C)cc3)c2c1
inactive: growth inhibition [1] -7.86% | growth inhibition [2] -16.5% | viability increase [3] -1.53% | viability [4] 58.4% | viability [5] 70.1% | inhibition [6] 1.21% | RAM network inhibition [7] 0.89%

CC(CNCc1ccc2c(c1)OCO2)NCc1ccc2c(c1)OCO2 (stereo not drawn)
inactive: growth inhibition [1] -14% | growth inhibition [2] -7.7% | viability increase [3] -3.34% | viability [4] 75% | viability [5] 77.2% | inhibition [6] -0.175% | RAM network inhibition [7] 1.32%

COc1ccc(-c2cn3c(C)c(C(=O)NCc4ccc5c(c4)OCO5)sc3n2)cc1
inactive: growth inhibition [1] -4.21% | growth inhibition [2] 7.5% | viability increase [3] -3.02% | viability [4] 99.8% | viability [5] 100% | inhibition [6] 3.06% | RAM network inhibition [7] 3.34%

CCn1c(O)c(C2=NCCCC2)c2ccccc21
inactive: growth inhibition [1] 0.575% | growth inhibition [2] 11.6% | viability increase [3] -0.12% | viability [4] 95% | viability [5] 102% | inhibition [6] -0.49% | RAM network inhibition [7] 1.14%

O=C(NCCO)c1ccc2[nH]c3c(c2c1)CCCC3
inactive: growth inhibition [1] -12.1% | growth inhibition [2] -18.9% | viability increase [3] -0.28% | viability [4] 98.9% | viability [5] 96.1% | inhibition [6] 1.46% | RAM network inhibition [7] 4.19%

COc1cccc(OCCCCSc2ncccn2)c1
inactive: growth inhibition [1] 0.33% | growth inhibition [2] 4.57% | viability increase [3] -2.94% | viability [4] 93.2% | viability [5] 90.2% | inhibition [6] -0.22% | RAM network inhibition [7] 4.14%

CCCN(CCC)S(=O)(=O)c1ccc(C(=O)NCc2ccc3c(c2)OCO3)cc1
inactive: growth inhibition [1] -12.9% | growth inhibition [2] -18.8% | viability increase [3] -3.62% | viability [4] 94.5% | viability [5] 80.3% | inhibition [6] 2.21% | RAM network inhibition [7] 4.05%

O=C(CNS(=O)(=O)c1cccc2nsnc12)NCc1ccc(Cl)cc1
inactive: growth inhibition [1] -2.9% | growth inhibition [2] -2.34% | viability increase [3] -4.44% | viability [4] 88% | viability [5] 91.5% | inhibition [6] 0.415% | RAM network inhibition [7] 4.28%

COc1ccc(C/C(O)=C(\C#N)c2nc3ccccc3[nH]2)cc1OC
inactive: growth inhibition [1] -4.85% | growth inhibition [2] 0.74% | viability increase [3] -1.93% | viability [4] 90.7% | viability [5] 87.7% | inhibition [6] 0.175% | RAM network inhibition [7] 3.13%

O=C(COc1ccccc1)Nc1nnc(-c2ccccc2)o1
inactive: growth inhibition [1] -5.84% | growth inhibition [2] 4.22% | viability increase [3] 0.2% | viability [4] 104% | viability [5] 94.1% | inhibition [6] 1.29% | RAM network inhibition [7] -1.25%

O=C(NCc1ccco1)C1CCN(c2nnc(-n3cccc3)s2)CC1
inactive: growth inhibition [1] 3.71% | growth inhibition [2] -3.18% | viability increase [3] -3.76% | viability [4] 97.2% | viability [5] 95.8% | inhibition [6] 0.985% | RAM network inhibition [7] 5.26%
